Screens: PubChem BioAssay, several laboratories
Compounds with a hit are over-represented: about 1.5% of the library has one in this group of screens.
m5-HT2A agonist: activates the mouse 5-HT2A serotonin receptor. activation, % at 7.6 µM. P35363. CHO-K1 mHTR2A beta-arrestin complementation, luminescence; percent of 30 µM serotonin response. 360,000 tested, 0.66% active;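 active means activation above a run cutoff, the mean activation of all tested compounds plus 3 SD, cut at about 14% in these data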;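 further: 0% = plate median of compound wells and 100% = 30 µM serotonin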
NTR1 ag: activates human neurotensin receptor 1; AID 493036; P30989; activation, % at 20 µM; NTR1-U2OS beta-arrestin-GFP spot imaging, agonist mode; 330,000 tested, 0.17% active;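 active means activation at or above 40% of the spot to cytoplasm intensity ratio, with at least 20 cells analyzed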;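 further: 0% = DMSO without peptide and 100% = 100 nM NTR1 peptide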
APJ antag: blocks the human apelin receptor APJ; 330,000 tested, 0.32% active; AID 2521; P35414; inhibition, % at 20 µM; CHO-K1 APJ beta-arrestin complementation, luminescence;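 active means inhibition above about 40% at 20 µM, limit read from the data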;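 further: cells challenged with 10 nM apelin-13 agonist together with compound; plate controls were apelin-13 plus DMSO wells for no effect and DMSO wells lacking apelin-13 for full effect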
CXCR6 inh: CXCR6 (human) receptor inhibition | O00574 | CHO-K1 PathHunter CXCR6 beta-arrestin, luminescence | inhibition, % at 20 µM | 360,000 tested, 0.36% active | AID 602244; in the data active means inhibition above about 34%, passing the limit was not always enough;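 further: antagonist mode with CXCL16 agonist at 10 nM final; 0% = 10 nM CXCL16 with DMSO and 100% = unstimulated wells without agonist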
Target sequence (O00574 whole entry, looked up): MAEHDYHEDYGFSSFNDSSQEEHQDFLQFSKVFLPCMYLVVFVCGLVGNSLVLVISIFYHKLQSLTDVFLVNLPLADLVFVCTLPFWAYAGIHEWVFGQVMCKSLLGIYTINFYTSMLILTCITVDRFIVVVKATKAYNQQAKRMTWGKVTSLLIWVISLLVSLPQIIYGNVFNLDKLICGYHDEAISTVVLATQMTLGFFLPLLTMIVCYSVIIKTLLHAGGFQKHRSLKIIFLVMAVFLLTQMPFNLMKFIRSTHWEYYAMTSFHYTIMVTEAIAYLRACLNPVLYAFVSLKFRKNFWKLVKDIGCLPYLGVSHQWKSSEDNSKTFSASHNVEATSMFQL
APJ agonist: APJ receptor agonism; P35414; CHO-K1 APJ PathHunter beta-arrestin, luminescence; 0% DMSO wells, 100% apelin; activation, % at 20 µM; 330,000 tested, 0.11% active; AID 2520;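 active means activation more than six SD over the plate average, tested at 20 µM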;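 further: 0% = DMSO alone and 100% = apelin-13 at 10 nM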
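Test system: CHO-K1 APJ beta-arrestin complementation cell line | Compound: Single test compound dose, 20 µM final, 1% DMSO | Incubation: Compound 90 min 25 °C, reagent 1 h | Measured by: beta-gal luminescence | Read-out basis: APJ–arrestin association signal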
CCR6 antagonist: CCR6 (human) receptor antagonism; AID 493098; P51684; inhibition, % at 20 µM; CHO-K1 CCR6 PathHunter beta-arrestin, luminescence, CCL20-stimulated; 340,000 tested, 0.49% active;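 active means compounds whose inhibition of the agonist-driven luminescence signal at 20 µM reaches about 50%, limit read from the data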;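 further: cells stimulated with CCL20 at 14 nM final; plate controls were DMSO with CCL20 for no effect and DMSO without agonist for full effect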
* = called active by the depositor; nt = no result shown.

SMILES	m5-HT2A agonist	NTR1 ag	APJ antag	CXCR6 inh	APJ agonist	CCR6 antagonist
CC(C)(C)C(=O)/C(=C\c1ccc([N+](=O)[O-])cc1)n1cncn1	nt	5.7	69.8*	nt	-6.7	nt
COc1ccc(NC(=O)CCN(c2ccc(OC)cc2)S(=O)(=O)c2ccc(C)c(C)c2)cc1	7.5	nt	nt	2.1	nt	11.7
Cc1ccc2c(c1)nnn2C1CCN(CC(=O)NCc2ccccc2F)CC1	-1.1	2.2	13.1	14.9	-3.7	11.0
O=C(OCC(=O)c1ccc[nH]1)c1ccccc1	3.3	-1.8	6.0	-2.1	-4.0	1.8
CCOc1cc(/C=C2\CN(C)C/C(=C\c3ccc(O)c(OCC)c3)C2=O)ccc1O	-9.4	15.4	27.2	34.2	-7.8	57.3*
COc1ccccc1/C(C)=N/Oc1cc(N)cc([N+](=O)[O-])c1	-6.4	5.3	13.1	8.8	-5.1	16.5
CCOc1ccc2c(c1)C(=NNC(=O)c1ccncc1)c1cc(OCC)ccc1-2	0.4	14.3	57.5*	33.5	-12.1	39.8
Cc1cc(CN(C)C(=O)C2CCC(=O)N(CCc3ccccc3)C2)n[nH]1 (centres undefined)	4.0	0.3	-4.0	-5.6	8.9	20.4
CCOC(=O)N1CCN(S(=O)(=O)c2ccc(C(=O)NNc3nc4cc(C)cc(C)c4s3)cc2)CC1	22.6*	4.5	7.0	-7.5	-1.0	4.2
CCOc1cc(N2CCOCC2)c(OCC)cc1NC(=O)CN1CCSC1=O	-3.1	0.6	11.2	-4.6	-2.6	-2.6
CCS(=O)(=O)c1nc(S(=O)(=O)c2ccc(C)cc2)c(N2CCCC2)s1	-9.0	-2.1	19.9	8.3	-2.4	17.1
CC1(C(=O)Nc2ccc3nc[nH]c3c2)CCN1C(=O)C1(c2ccccc2)CCCC1 (centres undefined)	2.6	nt	nt	4.2	nt	nt
Nc1c(Cl)ncnc1N/N=C/c1ccccn1	nt	nt	nt	nt	nt	50.1*
Cc1ccc(C(=O)NC(=S)N(C)C2CCCCC2)cc1Br	-3.0	1.8	21.6	38.4	-8.6	nt
O=c1c2c([N+](=O)[O-])cc([N+](=O)[O-])cc2sn1-c1ccc(Br)cc1	-1.3	5.4	-51.3	22.4	0.0	50.1*
Cc1ccc(C(=O)NNC(=S)NC(=O)c2ccco2)cc1	-4.4	-0.2	21.9	22.9	-1.4	42.6
CCOC(=O)c1csc(Nc2nc3ccc(F)cc3s2)n1	-7.4	6.3	42.2*	16.8	-13.7	26.6
Cc1[nH]c2ccccc2c1C1=CC(=O)C=CC1=O	-10.6	nt	nt	70.1*	nt	nt
CC(C)c1ccc(-n2cnn(-c3ncccc3[N+](=O)[O-])c2=O)cc1	-3.4	0.6	-12.2	4.3	-1.1	-0.7
O=S(=O)(c1ccc(Br)cc1)N1CCCN(Cc2cccc(F)c2)CC1	6.6	-1.6	-17.3	-4.4	1.1	30.1
O=C(C(=O)N1CCCC1)c1c(-c2ccccc2)[nH]c2ccccc12	-7.0	0.7	9.9	-3.5	-3.5	-2.0
O=C1C(SCCO)=C(SCCO)C(=O)c2ccccc21	-14.4	-0.9	23.8	102.8*	18.9	107.7*
Cc1cc(N(C)/N=C/c2ccccc2O)nc(-c2ccccc2O)n1	1.5	8.9	12.5	42.0*	-1.0	56.0*
C/C(=N\NC(=O)CNC(=O)C1COc2ccccc2O1)c1ccco1 (centres undefined)	-4.6	-1.8	13.1	-0.5	-3.4	3.8
O=C(O)c1cc(O)c2c(c1)C(=O)c1cccc(O)c1C2=O	3.1	-0.9	-1.5	48.4*	12.9	78.9*
SMILES	m5-HT2A agonist	NTR1 ag	APJ antag	CXCR6 inh	APJ agonist	CCR6 antagonist
O=C(COC(=O)c1ccc(F)c(S(=O)(=O)N2CCOCC2)c1)Nc1ccc(Cl)cn1	1.6	nt	nt	-5.8	nt	nt
O=C(NC(=S)Nc1ccccc1Cl)c1cncc(Br)c1	2.3	1.5	17.5	33.9	-3.9	51.8*
CCOc1ccc(N=C/C=C/c2ccccc2)c(O)c1	1.2	1.4	-12.2	-5.2	6.5	52.3*
COc1cc(/C=C2/C(=O)N(c3ccc(Br)cc3)N=C2C)cc([N+](=O)[O-])c1O	nt	4.2	48.2*	nt	-10.1	nt
COC(=O)Nc1ccc(S(=O)(=O)NNC(=O)c2c(O)c3ccccc3n(C)c2=O)cc1	-6.8	0.4	7.6	0.5	8.0	-1.5
C#CCOCCOCCOCCNc1nc(N2CCN(C(=O)CCCCCCCCCCNC(=O)[C@H]([C@@H](C)CC)n3cc(CCCCN=C(N)N)nn3)CC2)nc(N2CCN(C(=O)CCCCCCCCCCNC(=O)[C@H](CO)n3cc(CCCCCN)nn3)CC2)n1	2.1	1.8	13.7	61.3*	3.0	-26.7
Cc1ccc(Nc2c(-c3ccccn3)nc3cc(C)ccn23)cc1	-15.5	11.5	39.4	40.1*	-3.9	56.5*
